# From PubChem BioAssay
# UBC13 inh = UBC13 polyubiquitin chain formation inhibitors, primary screen, biochemical, TR-FRET, uHTS; hit rate 0.47% among 330,000; Ubiquitin-conjugating enzyme E2 N (Homo sapiens), P61088; inhibition, % at 20 µM; in the data active means inhibition above about 45%, passing the limit was not always enough; inconclusive means no clear call, values can overlap the other calls
# Target sequence (P61088 whole entry, looked up): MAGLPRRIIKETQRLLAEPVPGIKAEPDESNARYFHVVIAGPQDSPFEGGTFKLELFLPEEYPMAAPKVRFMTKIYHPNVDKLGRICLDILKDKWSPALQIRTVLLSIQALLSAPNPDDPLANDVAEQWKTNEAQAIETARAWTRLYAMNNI
# SENP6 inh = SENP6 protease inhibitors, primary screen, biochemical, luminescence, uHTS; Recombinant SENP6 catalytic domain, aminoluciferin luminescence; hit rate 1.8% among 330,000; inhibition, % at 10 µM; AID 2599, 2010; Sentrin-specific protease 6 (Homo sapiens), Q9GZR1;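 active means inhibition above about 50% at the single tested dose, limit read from the data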
# Target sequence (Q9GZR1 628-1112 limits assumed): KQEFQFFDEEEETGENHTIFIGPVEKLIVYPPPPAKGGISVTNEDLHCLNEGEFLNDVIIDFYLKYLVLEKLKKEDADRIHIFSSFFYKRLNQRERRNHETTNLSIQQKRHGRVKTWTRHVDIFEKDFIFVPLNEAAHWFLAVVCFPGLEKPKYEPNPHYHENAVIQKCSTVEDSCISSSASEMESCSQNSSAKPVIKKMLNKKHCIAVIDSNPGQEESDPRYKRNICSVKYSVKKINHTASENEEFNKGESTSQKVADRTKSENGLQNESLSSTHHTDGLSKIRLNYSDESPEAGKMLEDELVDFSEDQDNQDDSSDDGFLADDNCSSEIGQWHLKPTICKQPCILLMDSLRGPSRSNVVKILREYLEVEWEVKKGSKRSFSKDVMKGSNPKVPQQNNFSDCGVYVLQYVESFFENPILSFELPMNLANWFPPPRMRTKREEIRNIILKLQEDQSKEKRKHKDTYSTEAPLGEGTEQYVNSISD
# SENP8 block-1 = human SENP8 protease inhibitors, primary screen, biochemical, fluorescence, Nedd8 protein substrate, uHTS | Sentrin-specific protease 8 (Homo sapiens), Q96LD8 | recombinant SENP8 | inhibition, % at 20 µM | hit rate 0.64% among 360,000 | AID 602440, 2012; in the data active means inhibition mostly above about 40%, no sharp cut-off; inactive means mostly below about 27%
# SENP8 block-2 = SENP8 protease inhibitors, primary screen, biochemical, luminescence; Sentrin-specific protease 8 (Homo sapiens), Q96LD8; purified SENP8, Z-RLRGG-aminoluciferin cleavage; inhibition, % at 10 µM; hit rate 1.2% among 330,000; AID 2540, 2010; in the data active means inhibition above about 50%
# Apaf-1 inh = inhibitors of human Apaf-1 apoptosome, primary screen, biochemical, DEVD-Rh110 fluorescence, uHTS | inhibition, % at 20 µM | reconstituted apoptosome caspase-3 activity | Apoptotic protease-activating factor 1 (Homo sapiens), O14727 | hit rate 0.71% among 330,000; active means inhibition of at least 40% at 20 µM
#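 System: reconstituted apoptosome with Apaf-1, cytochrome c, caspase-9, procaspase-3, dATP; Signal: Rh110 fluorescence intensity; Schedule: 30 min compound preincubation, 50 min activation, room temperature; Reagent: cytochrome c trigger plus (Z-DEVD)2-Rh110 caspase-3 substrate.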
# SENP7 block = SENP7 protease inhibitors, primary screen, biochemical, luminescence, uHTS | Sentrin-specific protease 7 (Homo sapiens), Q9BQF6 | recombinant SENP7, Z-RLRGG-aminoluciferin luminescence, 40 min | inhibition, % at 5 µM | hit rate 1.5% among 330,000;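 active means inhibition above about 50% at the single test dose, limit read from the data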
# Casp3 UBC13 ctr = CASP3 inhibitor validation, counterassay for project on UBE2N polyubiquitination blockers, biochemical, one dose; AID 488856, 2010; shares compounds with UBC13 inh; inhibition, % at 20 µM; hit rate 4% among 1,400; Recombinant caspase-3, Caspase-Glo 3/7 luminescence, 60 min;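 active means mean inhibition across replicates above about 26%, limit read from the data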
# UBC13 conf = UBC13 polyubiquitination inhibitors, single-point retest, confirmation, biochemical, TR-FRET, single concentration; shares compounds with UBC13 inh; hit rate 68% among 1,400; inhibition, % at 10 µM; in the data active means inhibition above about 45%; inconclusive means no clear call, values can overlap the other calls
# Hits are given with their value; 0 = inactive; ? = inconclusive; - = not tested or not shown. Sampled rows, rich in hits. Any-hit rate of the full collection: about 3%.
SMILES,UBC13 inh,SENP6 inh,SENP8 block-1,SENP8 block-2,Apaf-1 inh,SENP7 block,Casp3 UBC13 ctr,UBC13 conf
CCC(c1nnnn1-c1ccc2c(c1)OCCO2)N1CCN(c2cccc(C)c2C)CC1 (centres undefined),-,-,0,-,-,-,-,-
Cc1ccc(NC2=C(Cl)C(=O)c3ccccc3C2=O)cc1,-,-,0,-,-,-,-,-
Cc1cccc(C)c1NC(=O)C1(C)CSCC(=O)N1Cc1cccs1 (centres undefined),-,-,0,-,-,-,-,-
CC(C)(C)CN1CCNC[C@H]1Cc1cccc2ccccc12,46.8,0,0,0,0,0,0,0
COc1ccc(CCN(/C=C2\Sc3ccccc3C2=O)C(C)=O)cc1OC,52,0,0,0,0,0,0,0
O=C1NN(c2ccccc2)C(=O)/C1=C/c1ccc(-c2ccc(C(=O)O)cc2)o1,0,0,0,0,0,0,-,-
Cc1ccc(F)c(S(=O)(=O)NC(=O)C2(C)CCN2C(=O)c2ccc(C(F)(F)F)nc2C)c1 (centres undefined),-,-,0,-,-,-,-,-
COc1cc(C(CCN2CCCC(C)C2)c2c(OC)cc(OC)c3c(-c4ccccc4)cc(=O)oc23)cc(OC)c1OC (centres undefined),65,0,0,0,0,0,0,0
O=C(NC(=S)Nc1ccc([N+](=O)[O-])cc1O)C1CCCCC1,0,0,0,0,0,0,-,-
O=C(Nc1nc(-c2ccc(Cl)cc2Cl)cs1)c1ccc(OCC2CCCO2)cc1 (centres undefined),0,0,0,0,0,0,-,-
Cc1ccccc1C(=O)NCC(=O)NNC(=S)NC(=O)c1ccccc1C,87.4,0,0,0,0,0,0,78.3
O=C(NCCN1CCC(n2c(=O)[nH]c3ccccc32)CC1)c1ccc(Cl)c(Cl)c1,-,-,0,-,-,-,-,-
Cc1cc(/C=N/n2cnnc2)c(C)n1-c1ccc(Cl)cc1,0,0,0,0,0,0,-,-
CCCCNc1c(-c2cccnc2)nc2nc(C)cc(C)n12,-,-,0,-,-,-,-,-
CC1=CC(C)(C)n2c(O)c(N=NC(N)=S)c3c(C)ccc1c32,0,0,0,0,0,0,-,-
CC(=O)c1ccc(OCCCC(=O)NNC(=O)c2ccccn2)cc1,76.1,0,0,0,0,0,0,65.8
NC(CO)C(=O)NNCc1ccc(O)c(O)c1O (centres undefined),47.9,0,44.8,0,50.9,0,0,0
CC(N)c1csc(Nc2nncc3ccccc23)n1 (centres undefined),-,-,0,-,-,-,-,-
COc1ccccc1NC(=O)CN1CCC(n2nnc3cc(F)ccc32)CC1,70,0,0,0,0,0,0,69
CCc1nc2ccc(C(=O)N(C)CCN(C)C)cn2c1N(C)CCC(C)C,-,-,0,-,-,-,-,-
CCc1ccc(OCC(=O)NNC(=O)c2cnccn2)c(Br)c1,52.6,0,0,0,0,0,0,0
COc1ccc(OC)c(/C=C/C(=O)OCC(=O)c2c(N)n(C)c(=O)n(C)c2=O)c1,45.8,0,0,0,0,0,0,0
Cc1ccccc1-c1csc(C(O)c2ccc(F)c(F)c2)n1 (centres undefined),-,-,0,-,-,-,-,-
CN=Cc1sc2ccccc2c1O,0,0,0,0,0,0,-,-
O=C(Nc1cccc(O)c1)c1ccc(NC(=O)C2CCCO2)cc1 (centres undefined),0,0,0,0,0,0,-,-
SMILES,UBC13 inh,SENP6 inh,SENP8 block-1,SENP8 block-2,Apaf-1 inh,SENP7 block,Casp3 UBC13 ctr,UBC13 conf
Cn1cc(CN2CCC(C(=O)NC(c3ccc(F)cc3)c3ccc4ccccc4n3)CC2)c2ccccc21 (centres undefined),-,-,0,-,-,-,-,-
O=C(CCNC(=O)c1ccc([N+](=O)[O-])cc1)Nc1cc(C(F)(F)F)ccc1N1CCOCC1,-,-,0,-,-,-,-,-
CCCNC(=O)c1cc2c(c(-c3cccc(-c4ccccc4F)c3)n1)[C@@H](CCO)N(C(=O)CC1CC1)C2,-,-,0,-,-,-,-,-
Cc1ccc(-c2noc(CCC(=O)NCC3CCN(Cc4cccc(C)c4)CC3)n2)cc1,55.6,0,0,0,0,0,0,70.1
COc1ccc(-c2cc(C(=O)NCCCN3CCCC3=O)c3ccccc3n2)cc1,46.7,0,0,0,0,0,0,54.0
Cc1cc(C)c2nc(-c3ccccn3)cc(C(=O)n3cccn3)c2c1,45.3,0,0,0,0,0,0,0
CC(=O)Nc1ccc(S(=O)(=O)N2CCN(CC(O)COc3ccc4ccccc4c3)CC2)cc1 (centres undefined),47.0,0,0,0,0,0,0,49.0
NC(N)=NCCCC(NC(=O)c1ccccc1)C(=O)Nc1ccc2ccccc2c1 (centres undefined),48.4,0,0,0,0,0,0,0
O=C(N/N=C\c1cc(Br)cs1)c1ccncc1,0,0,0,0,0,0,-,-
O=C(NCCCN1CCOCC1)c1cc2c([nH]c3ccccc32)c(-c2cccc(Br)c2)n1,50.7,0,0,0,0,0,0,0
CCOC(=O)/C(=C\c1cccc(O)c1)c1nc2sc(C)c(C)c2c(=O)[nH]1,67,0,0,0,0,0,0,66
Cc1ccc(-c2nn(CCC#N)cc2C=C(C#N)C#N)cc1,0,0,0,0,0,0,-,-
Cn1cccc1CC(=O)N/N=C/C(Cl)=C/c1ccccc1,0,0,0,0,0,0,-,-
c1ccc(C[C@H]2CNCCN2CCCCC2CCCCC2)cc1,60.9,0,0,0,49.4,0,0,67.5
CC(=O)O[C@H]1[C@@H](O)[C@H](O)[C@H](Oc2c(O)c(C)c3c4c2[C@@H](C)CC[C@@H]4[C@@H](C)C[C@H]3C=C(C)C)O[C@H]1C,52.3,0,0,0,0,0,0,0
CCCCc1c(Cc2ccccc2)ncn1CCc1ccccc1OC,-,-,0,-,-,-,-,-
CCO[C@H]1OC(C(=O)NCc2ccccc2)=C[C@@H](c2ccccc2)[C@@H]1CCCO,50.3,0,0,0,0,0,0,0
COC(=O)c1ccc(Cn2c(O)c(N=NC(N)=S)c3ccccc32)o1,68.6,0,0,0,0,0,0,80.9
Cc1ccc(S(=O)(=O)N[C@H](CNCc2ccccc2)C(C)C)cc1,-,-,0,-,-,-,-,-
CCC(C(=O)NC1CCCC1)N(C(=O)c1snc(C(N)=O)c1N)c1ccc(OC)cc1 (centres undefined),52.2,0,0,0,0,0,0,62.1
Cc1ccsc1CNc1ncnc2ccc(-c3c(C)noc3C)cc12,46.3,0,0,0,0,0,0,0
CC(=O)Nc1ccc(-c2csc(NC(=O)C3=COCCO3)n2)cc1,0,0,0,0,0,0,-,-
Nc1ccn(Cc2ccccc2)n1,0,0,0,0,0,0,-,-
